Our source for the IC50 and solubility values is ChEMBL document CHEMBL1128665, “Design, synthesis, and structure-activity relationship of novel dinucleotide analogs as agents against herpes and human immunodeficiency viruses” (J Med Chem, 1995).

Converted amounts (≈) assume the structure as drawn.

The subject of data set [1] is HeLa. Description: Inhibition of cytopathogenicity of Varicella-Zoster virus(VZV)(YS) in Hela cell culture. The following applies: Homo sapiens. The format is functional, cell-based. A general note: Cytopathic effects are the visible damage that an infection or toxin causes in cultured cells.
Data set [2] deals with HeLa. Description: Concentration required to cause microscopically visible change or disruption in about 50% of Hela cell sheet. The format is functional, cell-based. Conditions: Homo sapiens; call rule not given here. The procedure, abridged: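 Uninfected HeLa cell sheets were exposed to a range of compound concentrations and checked microscopically for morphological change. The value is the concentration causing visible change or disruption in about 50% of the cell sheet.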

Data set [3] concerns HeLa. Description: Inhibition of cytopathogenicity of herpes simplex type 1 virus (HSV-1)(KOS) in Hela cell culture. The following applies: Homo sapiens. The format is functional, cell-based.
Data set [4] has as its system HeLa. Description: Inhibition of cytopathogenicity of herpes simplex type 2 virus([…] in Hela cell culture. The format is functional, cell-based. Conditions: Homo sapiens.
The nature of data set [5]: Solubility was determined with phosphate buffer (0.10M, 5 mL). The format is physicochemical. Conditions: read-out: Solubility in water. The procedure, abridged: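 Solid compound (70 mg) was agitated in 0.10 M phosphate buffer (5.0 mL) for 20 h. Undissolved solid was filtered off on sintered glass, and the dissolved concentration was determined by UV absorbance.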
The subject of data set [6] is MT4. Description: Concentration required to reduce the number of viable uninfected cells by 50%. The format is functional, cell-based. Conditions: Homo sapiens. The procedure, abridged: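 Uninfected MT4 cells were used for the toxicity arm of the anti-HIV-1 cell-protection assay. The value is the concentration reducing the number of viable uninfected cells by 50%. […]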

For data set [7], the system named is MT4. As to the kind of experiment: Inhibitory Effect against HIV-1 (IIIB) in MT4 cells. Conditions: Homo sapiens.
Data set [8] has as its system HeLa. Description: Inhibition of cytopathogenicity of Varicella-Zoster virus(VZV)(YS) in Hela cell culture; Not active up to 128 ug/mL. The format is functional, cell-based, Homo sapiens.
The test system of data set [9] is MT4. Description: Inhibitory Effect against HIV-1 (IIIB) in MT4 cells; Not active up to 128 ug/mL. Conditions: Homo sapiens.
In data set [10] the test system is HeLa. Description: Inhibition of cytopathogenicity of herpes simplex type 2 virus([…] in Hela cell culture; Not active up to 128 ug/mL. The format is functional, cell-based, Homo sapiens.

Turning to `CCOP(=O)(O)CCOCn1cnc2c(N)ncnc21.N`, the IC50 was 25 µg/mL with HeLa [1], 176 µg/mL with HeLa [2] (read-out: IC50), 11.3 µg/mL in the data set on HeLa [3] (read-out: IC50) and 13.8 µg/mL in the data set on HeLa [4].
With `Nc1ncnc2c1ncn2COCCP(=O)(O)O`, the IC50 was 16 µg/mL (≈ 58.6 µM) with HeLa [1], 215 µg/mL (≈ 787 µM) with HeLa [2] (read-out: IC50), 3.98 µg/mL (≈ 14.6 µM) in the data set with HeLa [3] (read-out: IC50) and 5.86 µg/mL (≈ 21.5 µM) with HeLa [4]. Moreover, the solubility in data set [5] was found to be 13600 µg/mL (≈ 49900 µM).
`COC(=O)[C@@H](C)NP(=O)(C[C@H]1O[C@@H](n2cc(C)c(=O)[nH]c2=O)C[C@@H]1F)O[C@H]1C[C@H](n2cc(C)c(=O)[nH]c2=O)O[C@@H]1CO` (some centres undefined): the solubility in data set [5] was found to be 8920 µg/mL (≈ 14400 µM). The IC50 in the data set on MT4 [6] amounted to 462 µg/mL (≈ 748 µM); with MT4 [7] it was 0.5 µg/mL (≈ 0.81 µM).
With `COC(=O)[C@@H](C)NP(=O)(C[C@H]1O[C@@H](n2cc(C)c(=O)[nH]c2=O)C[C@@H]1N=[N+]=[N-])O[C@H]1C[C@H](n2cc(C)c(=O)[nH]c2=O)O[C@@H]1CO` (some centres undefined), in [5], the solubility was determined as 9200 µg/mL (≈ 14400 µM). Also, the IC50 in the data set with MT4 [6] was 458 µg/mL (≈ 714 µM); with MT4 [7], 0.76 µg/mL (≈ 1.19 µM).
For the compound `COC(=O)[C@H](C)NP(=O)(C[C@H]1O[C@@H](n2cc(C)c(=O)[nH]c2=O)C[C@@H]1F)O[C@H]1C[C@H](n2cc(C)c(=O)[nH]c2=O)O[C@@H]1CO` (some centres undefined), in data set [5], the solubility was 8790 µg/mL (≈ 14200 µM). Also, the IC50 with MT4 [6] amounted to 180 µg/mL (≈ 292 µM); in the data set on MT4 [7], 0.34 µg/mL (≈ 0.551 µM).
The like results for `COC(=O)[C@H](C)NP(=O)(C[C@H]1O[C@@H](n2cc(C)c(=O)[nH]c2=O)C[C@@H]1N=[N+]=[N-])O[C@H]1C[C@H](n2cc(C)c(=O)[nH]c2=O)O[C@@H]1CO` (some centres undefined) were, in that order, 9130 µg/mL (≈ 14300 µM), 200 µg/mL (≈ 312 µM) and 0.61 µg/mL (≈ 0.952 µM).
Consider `Cc1cn([C@H]2C[C@H](N=[N+]=[N-])[C@@H](CP(=O)(O)O[C@H]3C[C@H](n4cc(C)c(=O)[nH]c4=O)O[C@@H]3CO)O2)c(=O)[nH]c1=O`, for which the solubility in data set [5] stood at 3240 µg/mL (≈ 5830 µM). For the same compound, the IC50 in the data set with MT4 [6] was 99.5 µg/mL (≈ 179 µM); with MT4 [7], 1.92 µg/mL (≈ 3.46 µM).
As for `Cc1cn([C@H]2C[C@H](OP(=O)(O)C[C@H]3O[C@@H](n4cc(C)c(=O)[nH]c4=O)C[C@@H]3F)[C@@H](CO)O2)c(=O)[nH]c1=O`, the solubility in data set [5] came to 3980 µg/mL (≈ 7480 µM). In addition, the figures for the IC50 in the data set with MT4 [6] and with MT4 [7] were 79 µg/mL (≈ 148 µM) and 3.04 µg/mL (≈ 5.71 µM), respectively.
For `COC(=O)C(C)NP(=O)(CCOCn1cnc2c(N)ncnc21)O[C@H]1[C@H](O)[C@H](n2cnc3c(N)ncnc32)O[C@@H]1CO` (some centres undefined), the IC50 came to 4.82 µg/mL (≈ 7.93 µM) in the data set with HeLa [1], 215 µg/mL (≈ 355 µM) in the data set with HeLa [2] (read-out: IC50), 0.38 µg/mL (≈ 0.625 µM) in the data set with HeLa [3] (read-out: IC50) and 0.88 µg/mL (≈ 1.45 µM) in the data set on HeLa [4]. Besides, the solubility in [5] came to 8250 µg/mL (≈ 13600 µM).
Take `Nc1ncnc2c1ncn2COCCP(=O)(O)O[C@H]1[C@H](O)[C@H](n2cnc3c(N)ncnc32)O[C@@H]1CO`: in data set [5], the solubility was 2460 µg/mL (≈ 4710 µM). Besides, the IC50 in the data set on HeLa [2] was 346 µg/mL (≈ 662 µM); in the data set with HeLa [3] (read-out: IC50), 8.97 µg/mL (≈ 17.2 µM); with HeLa [8] it was “Not Active”; in the data set with HeLa [4], 16.3 µg/mL (≈ 31.2 µM).
As for `Cc1cn([C@H]2C[C@H](N=[N+]=[N-])[C@@H](CP(=O)(O)O)O2)c(=O)[nH]c1=O`, the solubility in data set [5] came out at 11200 µg/mL (≈ 33700 µM). For the same compound, the figures for the IC50 with MT4 [6] and in the data set with MT4 [7] were 115 µg/mL (≈ 346 µM) and 7.68 µg/mL (≈ 23.2 µM), respectively.
For `Cc1cn([C@H]2C[C@H](F)[C@@H](CP(=O)(O)O)O2)c(=O)[nH]c1=O`, in that order: 12300 µg/mL (≈ 39800 µM), 98.7 µg/mL (≈ 320 µM) and 11.8 µg/mL (≈ 38.3 µM).
`Cc1cn([C@H]2C=C[C@@H](CP(=O)(O)O)O2)c(=O)[nH]c1=O`: the figures for the IC50 entry in the data set with MT4 [9] and in the data set with MT4 [6] were “Not Active” and 196 µg/mL (≈ 679 µM), respectively.
For `Cc1cn([C@H]2C[C@H](C#N)[C@@H](CP(=O)(O)O)O2)c(=O)[nH]c1=O`, the IC50 result in the data set with MT4 [9] is “Not Active”; with MT4 [6], 69.9 µg/mL (≈ 222 µM).
On to `Cc1cn([C@H]2CC[C@@H](CP(=O)(O)O)O2)c(=O)[nH]c1=O`, for which the IC50 with MT4 [6] was 128 µg/mL (≈ 443 µM); with MT4 [7], 23.5 µg/mL (≈ 81 µM).
Consider `Cc1cn([C@H]2C[C@H](N=[N+]=[N-])[C@@H](CP(=O)(O)O)O2)c(N)nc1=O`, for which the IC50 result with MT4 [9] is “Not Active”; with MT4 [6] it was 58.6 µg/mL (≈ 178 µM).
For the compound `Nc1ncnc2c1ncn2COCCP(=O)(O)O.Nc1ncnc2c1ncn2[C@@H]1O[C@H](CO)[C@@H](O)[C@@H]1O`, the IC50 with HeLa [1] was 2.86 µg/mL; with HeLa [2] (read-out: IC50), 168 µg/mL; in the data set on HeLa [3] (read-out: IC50), 0.67 µg/mL; in the data set on HeLa [4], 1.25 µg/mL.
On to `Nc1ncnc2c1ncn2COCCO`, for which the IC50 in the data set with HeLa [1] was 6.5 µg/mL (≈ 31.1 µM); in the data set with HeLa [2] (read-out: IC50), 266 µg/mL (≈ 1270 µM); with HeLa [3] (read-out: IC50), 4.43 µg/mL (≈ 21.2 µM); with HeLa [4], 8.26 µg/mL (≈ 39.5 µM). Besides, in [5], the solubility turned out to be 1950 µg/mL (≈ 9320 µM).
Take `Nc1ncnc2c1ncn2COCCO.Nc1ncnc2c1ncn2COCCP(=O)(O)O`: the IC50 in the data set on HeLa [1] amounted to 0.18 µg/mL; with HeLa [2] (read-out: IC50), 235 µg/mL; in the data set on HeLa [3] (read-out: IC50), 0.15 µg/mL; in the data set on HeLa [4] it was 0.38 µg/mL.
With `Nc1nc2c(ncn2COCCO)c(=O)[nH]1` [ACYCLOVIR], the IC50 with HeLa [2] (read-out: IC50) was 250 µg/mL (≈ 1110 µM); with HeLa [3] (read-out: IC50), 0.1 µg/mL (≈ 0.444 µM); in the data set with HeLa [4], 0.23 µg/mL (≈ 1.02 µM).
For the compound `Nc1ncnc2c1ncn2[C@@H]1O[C@H](CO)[C@@H](O)[C@H]1O` [ADENOSINE], the solubility in [5] came out at 400 µg/mL (≈ 1500 µM). In addition, the IC50 in the data set on HeLa [2] is 98.8 µg/mL (≈ 370 µM); with HeLa [3], 10.8 µg/mL (≈ 40.4 µM); in the data set on HeLa [10], “Not Active”; in the data set with HeLa [8], “Not Active”.
As for `Cc1cn([C@H]2C[C@H](N=[N+]=[N-])[C@@H](CO)O2)c(=O)[nH]c1=O` [ZIDOVUDINE], the results for the IC50 in the data set on MT4 [6] and with MT4 [7] were 57.3 µg/mL (≈ 214 µM) and 0.02 µg/mL (≈ 0.0748 µM), respectively.

The term IC50 denotes the point on the concentration scale where inhibition reaches its midpoint. In general, solubility refers to the dissolved amount per volume that the medium holds.
